# Results as given in the EternaBench riboswitch data.
# System: MS2 coat protein
# Assay: apparent Kd, MS2 coat protein; higher = weaker binding; RNA-MaP array; FMN 200 µM where present
# Summary of the method: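 Stalled E. coli RNA polymerase transcribed the designs on Illumina sequencing-chip clusters. SNAP-549-labelled MS2 coat protein was titrated from 0.7 or 1.5 nM, doubling to 3 µM, without and then with constant ligand, in 100 mM Tris-HCl pH 7.5, 80 mM KCl, 4 mM MgCl2, BSA, DTT, yeast tRNA and Tween-20. Per-cluster binding curves were fitted to green signal normalised to red-channel RNA signal and control-cluster median Fmax. The apparent Kd is the median of the filtered fits.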
# [1] = designed as: OFF switch for flavin mononucleotide, no ligand
# [2] = ligand present: flavin mononucleotide, designed as: OFF switch for flavin mononucleotide
# [3] = designed as: ON switch for flavin mononucleotide, no ligand
# [4] = ligand present: flavin mononucleotide, designed as: ON switch for flavin mononucleotide
Sequence,apparent Kd [1] [nM],apparent Kd [2] [nM],apparent Kd [3] [nM],apparent Kd [4] [nM]
AAUAACAGAGGAUAUACUAUUUUAUGUGUUUGUUAUUUUGAACAUGAGGAUCACCCAUGUAGAAGGCUGAAUGA,27.7,28,–,–
AAUAACAGAGGAUAUACUGUUUUAUGUGUUUGUUAUUUUGAACAUGAGGAUCACCCAUGUAGAAGGCUGAAUAA,24.6,22.1,–,–
AAUAACAGAGGAUAUACUGUUUUAUGUGUUUGUUGUUUUAAACAUGAGGAUCACCCAUGUAGAAGGCUGAGUAA,23.2,23.7,–,–
AAUAAUUAGUAAGGAUAUACUAGUGGUUAGCUUGUAGAAGGUACAGUCUUAUGUAUAACAAAUUAACAUGAGGAUCACCCAUGU,–,–,10.6,8.19
AAUACACUCUAGGAUAUUCAUGCCAGCAGUAUCGAAGAAGGAGAGACAUGAGGAUCACCCAUGUGGAAGCUCCU,13.1,16.4,–,–
AAUAUGAGCUGGUAAAUAAAACCGACAUGAGGAUCACCCAUGUAGGAUAUCAGCACGAUAAGUGCUGAGAAGGACAUCCAGCUC,14.4,16.7,–,–
AAUAUGAGCUGGUAUAAACCCGAAACAUGAGGAUCACCCAUGUAGGAUAUCAGCACGAUAAGUGCUGAGAAGGACAUCCAGCUC,14.5,14.5,–,–
AAUAUGUUGCAGAAGGCUAUGUUGUGGUAGUACCUCAUGACAUGAGGAUCACCCAUGUUUGUGUUGGAGGAUAUGCAAUAUAUU,12.7,40.6,–,–
AAUCACAUGAGGAUCACCCAUGUGCCAGAAGGCACAAAUCUGCCUGGUGCGCCCGGGCUUCUCUGUGAGGAUAUGGAAAAGAAG,–,–,309,76
AAUCAUUAUCGUUAUUUAUAUUAUUCAGAAGGACAAUUAAUAGCACAUGAGGAUCACCCAUGUUUGUAGGAUAUGAUGUUAUAC,–,–,15.2,7.95
AAUCCACAUGAGGAUCACCCAUGUGAGGAUAUGUCCAUAUUCGGCAAAUCGGAUAUGGACAGAAGGCACAUAAA,32.9,87.1,–,–
AAUGAAUAUAAAUUGUAUUUGUCGUAGGAUAUGGGUGACAUGAGGAUCACCCAUGUUGCAGACGACCAGAAGGGCGGCGGAUAU,–,–,18,18.2
AAUGAGACCGCAGGAUAUCCACAUGAGGAUCACCCAUGUUCUCAGACCGGAAGCACGAUCUGCGAGGAGAAGGGCGACCUCAUA,–,–,716,53.1
AAUGAUUGAUUCCACUUAUACAUGAGGAUCACCCAUGUUAUCGAGGAUAUGCAUUAGAGUGUUUAGCAGAAGGCGAUGUAAUUG,7.82,25,–,–
AAUGGCUGAGGAUAUACACUCACGUCUAAAAGGUUCAAAUGACAUGAGGAUCACCCAUGUAGAAGGCAGCCCGA,–,50.2,–,–
AAUGUUUGAUUCCACUUAUACAUGAGGAUCACCCAUGUUAUCGAGGAUAUGCAUUAGAGCGUUUAGCAGAAGGCGAUGUAAUUG,7.41,20.3,–,–
AAUUAACAUGAGGAUCACCCAUGUGAGGAUAUGGUAUUACUUGGACAGCUAUGAUCUACCAGAAGGCACAUAUA,28.7,49.4,–,–
AAUUAACUCACAGGAUAUAGCAGAGGUCGAGUGAACUUACACGCGACGAGGCUAGAAGGGUGACCACAUGAGGAUCACCCAUGU,–,–,872,103
AAUUAGGUCACAGGAUAUACAACUUCCAAUGCUGUAGAAGGGUGUCACAUACUUAGCUGACAUGAGGAUCACCCAUGUAUCCAC,–,–,184,70.5
AAUUAGGUCACAGGAUAUACAUCAUCCAUAGCUGUAGAAGGGUGUCAAAAUAAUAUCUGACAUGAGGAUCACCCAUGUUUCCAC,–,–,25,14.5
AAUUAUUUACAGAAGGAGUAUGAUAAUGUUUUACUAGGAUAUGUAUACAUGAGGAUCACCCAUGUUAUUGUAGGUUUUUUAUGU,12.7,9.65,–,–
AAUUAUUUGUAGAAGGAAGGAGAUUUUGUAUUCUUAGGAUAUACUAUUACAUGAGGAUCACCCAUGUUUGUUGGGUUGCAAUGU,315,323,–,–
AAUUCAAACAGAGGAUAUUGUUUAUCUCUAUUGCAAGAAGGCUGAUCUUACUACUUACUUAUGAAACAUGAGGAUCACCCAUGU,–,–,36.6,31.8
AAUUCACAUGAGGAUCACCCAUGUCAGGAUAUGGUUUCACGUGUUUCUGUGCUUGAGGCCAGAAGGGACAGCUA,65.5,76.5,–,–
AAUUCGUGUCGAGGAUAUAUUAUAUGACAACAAACACAUACAUGAGGAUCACCCAUGUCCCAUGUAUAGAAGGCGAUGUGUGUG,–,–,260,228
AAUUCGUUCUAGAAGGUGCAUUUGUUAAACGUGCAAGGAUAUAGACAUGAGGAUCACCCAUGUCUAUGAGACAUCGGCCUCCUG,5.33,8.23,–,–
AAUUGACACGUAGGAUAUCGAUCUAUAUUAACUCGAGAAGGACGUACAUGAGGAUCACCCAUGUUUAAUGGAGUAGAUAUGUUG,82.8,308,–,–
AAUUGGAUCCAGAAGGCAUGGACGACCCGUCACAUUAACAUGAGGAUCACCCAUGUGAAAACACAUGAGGAUAUGGAUCCUAAA,–,–,28.7,7.44

Sequence,apparent Kd [1] [nM],apparent Kd [2] [nM],apparent Kd [3] [nM],apparent Kd [4] [nM]
AAUUUACAGGGAGGAUAUACAUGAGGAUCACCCAUGUAAUCAUAUGAUAUUUUUUUUGUAUGAGUGUAGAAGGCCCAAAUAAAA,9.32,11.1,–,–
AAUUUACAUGAGGAUCACCCAUGUGAGGAUAUAUAUAUAUGCUUGUUAUUGCGUGUGUGUAGAAGGCGCGUGAU,21.1,21,–,–
AAUUUCAGAAGAGGAUAUUGACAUGAGGAUCACCCAUGUAUUUGGGAAUGUUUACUGAAUUCUUACAAGAAGGUUUACGAACUU,98,79.7,–,–
AAUUUGUGAAAAUUACAUGAGGAUCACCCAUGUUAGGGAAUGCAGGAUAUGUGGAAUAUUAUUUAACAGAAGGGCAAUAAUUUU,–,–,56.3,41.6
ACAAAUGGAGGAUAUACAUGAGGAUCACCCAUGUAUAUCCUACAUAUGUGAUAAUCAUGUAGAAGGCCAUUUGA,12.3,11,–,–
ACAAGACAUGAGGAUCACCCAUGUGAGGAUAUGCUCGGAUGACAUGACGUUAGCUAACGCAGAAGGCACAAUAA,55.8,56,–,–
ACAAGAUCAGGAUAUACAUGAGGAUCACCCAUGUAUAUCCAAAAAGGGCUUUCUACAUGUAGAAGGGAUCUUGU,13.4,13.1,–,–
ACAAGAUCAGGAUAUACAUGAGGAUCACCCAUGUUUAUCAAAAAAAGGCUUUCAUCAUGUAGAAGGGAUCUUGU,99,126,–,–
ACAAUAGUAUCACAUGUAUUACAUGAGGAUCACCCAUGUAACUAGGAUAUGUUUUAAAAUUUACAACAGAAGGAGUUAUUAUGU,8.2,14.6,–,–
ACAAUGUUAGGAUAUCUGAGAAUUAGUCUCGACUAGUCGAAGGAGAAGGAACAUGAGGAUCACCCAUGUAGAUC,43.4,275,–,–
ACACAGAAAGGAUAUGCAGGGAGAUAAAGCUUCUUGUUCCAACAUGAGGAUCACCCAUGUAGAAGGUUCGAAAA,32,99.5,–,–
ACAGACCAUCGAGGAUAUGAACAUGAGGAUCACCCAUGUAAGUGGAAGAUGGUGAUUCCUGGGCUUCAGAAGGCGAACGUCAGG,6.12,11.8,–,–
ACAGAGCCUGACAUGAGGAUCACCCAUGUUAGAUUGUUAUGUCAGGAUAUUGUCUAGCAACUAGACAAGAAGGGAUGCUCUGUG,–,–,392,29.8
ACAGAUGCUGACAUGAGGAUCACCCAUGUUAGAUUGUUAUGUCAGGAUAUUAUCUGGCAACCAGAUGAGAAGGGACCAUCUGUG,–,–,16.5,7.33
ACAGGACCAGUCAGGAUAUGCAGGCGAAUCUGCUUGUAGAAGGGACAUGAGGAUCACCCAUGUGCCGUGGGAUU,19.6,31.4,–,–
ACAGUAUAUGUAGGAUAUCAUUGGCCAGGUAGGUGAGAAGGGCAUAGUACAUGAGGAUCACCCAUGUGUUGGUCCUCGCAGAAA,392,233,–,–
ACAUAAAUUCGAGGAUAUCGGUGAUAAAGAAGACGAGAAGGCGAUUUAAGAUAUAUGGUUAAAGACAUGAGGAUCACCCAUGUA,–,–,32.1,29.7
ACAUACAUUCGAGGAUAUCGGUGAUAACUCAAACGAGAAGGCGAUUUAAAACAUAAUGCUGUAGACAUGAGGAUCACCCAUGUA,–,–,497,137
ACAUCGACAGGAUAUACGUGAGUGGAAAAAGUGUAUCCACUACAUGAGGAUCACCCAUGUAGAAGGGUCGAUGA,18.5,19.8,–,–
ACAUGACAUGAGGAUCACCCAUGUCGAUAAAAGCAAGGAUAUGGGCCCGAGUCGUUCGGACCAGAAGGUGCGUCUC,–,–,23.6,18
ACAUGAGGAUCACCCAUGUAAAAUGAAGAAGGUAGAUACUUGAGGAUCACCCAUGUACAUGGGACUAAGGAUAUUCUAAUAAUU,–,–,76.9,64.3
ACAUGAGGAUCACCCAUGUAAAAUUAGGAUAUAUGACUGCACAUGAGGUUCACCCAUGUUCUACCGUAGAAGGGAUAAAUAAUU,–,–,71.1,75.6
ACAUGAGGAUCACCCAUGUAAAGCGAGGAUAUUUCACUGCACAUGAGGUUCGCCCAUGUUCUGCGGAAGAAGGUGCAAAUAAUU,–,–,–,28.1
ACAUGAGGAUCACCCAUGUAGAAGGAGAGGGCAGAAUUUACGCAGGAUAUGCAUUUUUGGGAAAAGUAGAAGGGUGAGGGCGGA,–,–,36.4,25.2
ACAUGAGGAUCACCCAUGUAUACAUAGGAUAUUGGUGAUCAGGCAUGUUUUACAGGAUAUGUCUGCGAGAAGGAUGCAAGUUGC,–,–,557,424
ACAUGAGGAUCACCCAUGUAUUACAUGGUUAAGUUUAUUAACAGAAGGCGAAAUUACCACUUUUUCGAGGAUAUGUAUUCUAUA,38.2,52.7,–,–
ACAUGAGGAUCACCCAUGUGAAAGAAAUGGCUGACUUUGAGCUAGGAUAUUUGUGCAUAUCAAACGAAGAAGGAGCAUUACUGG,22.2,21,–,–
